Screens from PubChem.
UBC13 polyUb: UBC13 polyubiquitin chain formation inhibitors, primary screen, biochemical, TR-FRET, uHTS; actives 0.47% (n = 330,000); inhibition, % at 20 µM; AID 485273, 2010; in the data active = inhibition above about 45%, passing the limit was not always enough
Target sequence (P61088 whole entry, looked up): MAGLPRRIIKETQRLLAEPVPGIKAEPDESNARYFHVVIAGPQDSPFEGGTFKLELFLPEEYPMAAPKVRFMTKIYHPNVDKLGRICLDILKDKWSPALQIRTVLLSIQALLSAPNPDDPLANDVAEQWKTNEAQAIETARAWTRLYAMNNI
MEKK3 PB1 HTS: modulators of MEKK3-MEK5 PB1 binding, primary screen, biochemical, wildtype MEKK3, multiplex bead flow cytometry, Alexa488-MEK5; Mitogen-activated protein kinase kinase kinase 3 (Homo sapiens), Q99759; bead-based flow cytometry, Alexa488-MEK5 binding to MEKK3; actives lie on both sides; 0 = blocked by unlabeled MEK5, 100 = vehicle; binding response (% of control), % at 10 µM; actives 1.4% (n = 290,000);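 active = binding response more than 3 SD above or below the average of its plate-row segment, actives on both sides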;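 also: Alexa488 bead fluorescence after subtracting the streptavidin-only scavenger bead signal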
DSG3 Ab inh: inhibitors of pemphigus antibody binding to DSG3, primary screen, biochemical, bead-based, flow cytometry, scFv-GFP; DSG3-coupled beads, scFv-anti-DSG3-GFP binding; active compounds read low; Desmoglein-3 (Homo sapiens), P32926; binding (percent of control), % at 10 µM; actives 0.48% (n = 310,000); AID 588358, 2011;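 active = binding more than 3 SD below its plate's average and above zero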;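 also: hits lower antibody fragment binding to DSG3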
MEKK2 mut-MEK5: MEK5 binding signal on mutant MEKK2 PB1, primary screen, biochemical, multiplex bead flow cytometry, Alexa488-MEK5; actives 0.35% (n = 290,000); AID 1530, 2009; Alexa488-MEK5 binding to MEKK2 mutant; percent response, % at 10 µM; in the data active = percent response above about 24%, passing the limit was not always enough
Apaf1 inhib: inhibitors of human Apaf-1 apoptosome, primary screen, biochemical, DEVD-Rh110 fluorescence, uHTS | inhibition, % at 20 µM | AID 489030, 2010 | reconstituted apoptosome caspase-3 activity | actives 0.71% (n = 330,000) | Apoptotic protease-activating factor 1 (Homo sapiens), O14727; active = inhibition of at least 40% at 20 µM;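 also: plate controls were DMSO wells for no effect and DEVD-CHO caspase inhibitor wells for full effect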
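Material: reconstituted apoptosome with Apaf-1, cytochrome c, caspase-9, procaspase-3, dATP. Technique: Rh110 fluorescence intensity. Buffer or medium: pH 7.5 Hepes buffer with CHAPS, BSA, DTT. Times: 30 min plus 50 min, RT.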
MEKK2wt PB1 HTS: modulators of MEK5 binding to wildtype MEKK2, primary screen, biochemical, multiplex bead flow cytometry, Alexa488-MEK5. Mitogen-activated protein kinase kinase kinase 2 (Homo sapiens), Q9Y2U5. binding response (% of control), % at 10 µM. actives 1.1% (n = 290,000). Alexa488-MEK5 binding to MEKK2 WT; actives lie on both sides; in the data active = binding response below about 67% or above about 130%
MEKK2wt confirm: modulators of MEK5 binding to wildtype MEKK2, confirmation, biochemical, single concentration, multiplex bead flow cytometry; shares compounds with MEKK3 PB1 HTS; Alexa488-MEK5 binding to MEKK2 WT; actives lie on both sides; binding response (% of control), % at 10 µM; actives 2.4% (n = 5,900); AID 1892, 2009; in the data active = binding response below about 16% or above about 210%; inactive = in between
MEKK2mut-MEK5: mutant MEKK2 PB1-MEK5 binding signal retest – biochemical, single concentration, multiplex bead flow cytometry, confirmation | percent response, % at 10 µM | actives 2% (n = 5,900) | shares compounds with MEKK3 PB1 HTS | Alexa488-MEK5 binding to MEKK2 mutant; in the data active = percent response mostly above about 71%, no sharp cut-off; inactive = mostly below about 38%;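 also: higher means compound restores mutant binding toward wildtype level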
MEKK3-MEK5 inh: MEKK3 wild-type PB1 binding to MEK5, inhibitors, confirmation, biochemical, bead multiplex flow cytometry, single concentration, wildtype; shares compounds with MEKK3 PB1 HTS; Alexa488-MEK5 binding to MEKK3; active compounds read low; binding response (% of control), % at 10 µM; actives 1.8% (n = 5,900); AID 1894, 2009;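 active = binding response below 72% of control, or above a set upper limit, though filed actives all read lower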;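 also: 100% = DMSO only wells and 0% = binding blocked by excess unlabeled MEK5; lower values mean stronger disruption of MEK5 binding to MEKK3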
* hit, by the source's call; · = no result shown; [ ] = another dose, or the depositor's remark. In the library only some 3.2% were active in any assay of this set; here they are far more common.

SMILES	UBC13 polyUb	MEKK3 PB1 HTS	DSG3 Ab inh	MEKK2 mut-MEK5	Apaf1 inhib	MEKK2wt PB1 HTS	MEKK2wt confirm	MEKK2mut-MEK5	MEKK3-MEK5 inh
O=[N+]([O-])c1ccc(COc2cccc(CN3CCCCC3)c2)cc1	·	·	103	·	·	·	·	·	·
COc1ccccc1-c1ccc(SCc2ccccc2)nn1	21	73*[inhibitor]	103	-3	-7	79	98	-3	101
Cc1cn2c(N)c(C=C3C=C(Cl)C(=O)C(Cl)=C3)c(=O)nc2s1	-37	94	124	-76	13	50*[inhibitor]	99	-14	103
CCN(CC)c1nc2ccccc2n2cnnc12	-13	98	97	0	12	99	·	·	·
COc1ccccc1CNCC(O)(c1ccc(Cl)cc1)c1ccc(Cl)cc1	17	104	108	21	25	163*	146	25	102
Cc1cc2cc(CNC(=O)c3ccco3)ccc2n1C	-19	97	91	1	-3	96	·	·	·
Fc1ccc(CSc2nnc3ccc(-c4ccncc4)nn23)cc1	-5	127	99	190*	-24	115	97	-2	101
CCOC(=O)c1sc2ccccc2c1NC(=O)c1coc2ccccc2c1=O	-8	139*	108	-1	21	96	101	-1	102
Fc1ccc(C(CCNCc2ccccn2)c2ccc(Cl)cc2)cc1 (stereo unspecified)	18	103	104	15	15	121	·	·	·
COc1cc(/C=N/NC(=O)COc2ccccc2[N+](=O)[O-])ccc1OC(=O)c1ccco1	4	92	92	0	-10	93	·	·	·
Nc1nc(Nc2ccccc2)n[nH]1	2	74*[inhibitor]	82	8	5	71	101	11	102
COc1cccc(/C=N/NC(=O)CCc2n[nH]c(=O)[nH]c2=O)c1O	4	128*	·	0	-3	103	109	5	103
O=C(N/N=C/c1cccc(NC(=O)c2ccc(Cl)cc2)c1)c1ccc(O)cc1	-9	44*[inhibitor]	98	-13	-11	38*[inhibitor]	96	-2	101
COCCN=C1N[C@@H](c2cccc(C(F)(F)F)c2)C(C(=O)OC)=C(C)N1Cc1ccccc1	6	103	98	12	26	114	·	·	·
COc1nc(NCCC2=CCCCC2)nc(OC)n1	8	124*	98	4	2	107	107	4	106
COc1cccc(NC(=O)N2CCCC2C(=O)NCc2ccccc2)c1 (stereo unspecified)	-6	63*[inhibitor]	99	-16	-1	55*[inhibitor]	93	-5	97
CC(=O)N1CCN(c2ccc(Nc3ncnc4c3oc3ccccc34)cc2)CC1	-11	81*[inhibitor]	106	-12	11	89	106	8	101
COC(=O)c1ccc(NC(=O)c2cc(-c3ccncc3)nc3ccccc23)cc1	36	·	105	·	4	·	·	·	·
Cc1nn(CC(=O)c2ccc(Br)s2)c(C)c1[N+](=O)[O-]	-3	46*[inhibitor]	99	-11	-22	50	86	-11	89
CSc1ccc2c(c1)N(CCC1CCCCN1C)c1ccccc1S2 (stereo unspecified)	72*	76	101	16	55*	176*	191	64	116
O=C1c2ccccc2-c2nc3ccccc3nc21	-104	67*[inhibitor]	97	-27	-6	72	94	-7	99
CC(NC(=O)Cc1ccccc1)c1ccccc1 (stereo unspecified)	3	99	104	7	-1	99	·	·	·
CCCCc1nnc(NC(=O)CSc2nc(O)c(Cc3ccccc3)c(=O)[nH]2)s1	3	108	102	1	-1	107	·	·	·
NS(=O)(=O)c1ccc(CCn2c(=S)[nH]c3ccc(F)cc3c2=O)cc1	15	103	104	-1	-8	102	·	·	·
Cc1cc(C)c(OCC(=O)OCC(=O)N2CCCc3ccccc32)c(C)c1	-3	·	110	·	16	·	·	·	·
SMILES	UBC13 polyUb	MEKK3 PB1 HTS	DSG3 Ab inh	MEKK2 mut-MEK5	Apaf1 inhib	MEKK2wt PB1 HTS	MEKK2wt confirm	MEKK2mut-MEK5	MEKK3-MEK5 inh
COc1cc(OC)cc(C(=O)NCc2ccc3c(c2)cc(C)n3C)c1	10	47*[inhibitor]	92	-21	15	·	70	-12	85
COC(=O)C1=C(C)N(Cc2ccccc2)C(=NCC(C)C)N[C@H]1c1ccccc1	45	103	·	7	27	128	·	·	·
Cc1cc(N/N=C/c2ccc(Cl)cc2)nc(NCc2ccccc2)n1	14	107	106	54*	24	186*	173	51	110
COc1ccc(CNC(=S)Nc2ccc3nc(N4CCN(C)CC4)cc(C)c3c2)cc1	1	117	108	30	-6	152*	118	9	101
CC(=O)NNc1cc(N2CCOCC2)nc(N2CCOCC2)n1	-7	95	106	-4	2	100	·	·	·
Cc1ccc2nnnc(-c3ccccc3)c2c1	5	88	103	-9	1	54*[inhibitor]	98	8	104
Cc1nc2cc(-c3ccc(Cl)cc3)nn2c(NCCN(C)C)c1C	18	113	101	29	8	148*	132	18	110
CCCc1c(C(=O)N/N=C(\CC)c2ccccc2)nnn1-c1nonc1N	·	·	95	·	·	·	·	·	·
Clc1ccc(/C=N/Nc2ccccn2)cc1	-9	128*	97	0	-2	111	104	5	101
